Screens as filed in PubChem BioAssay.
Sampled rows, rich in hits. Any-hit rate of the full collection: about 3.3%.
PMI activator: increases human mannose-6-phosphate isomerase activity; P34949; 0.005% of 190,000 active; purified human PMI, coupled resazurin fluorescence, 20 min; active compounds read high; 1 = vehicle control, 0 substrate-free wells; activation factor at 20 µM;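 active means activation factor of 2 or more at 20 µM, relative to plate controls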
Target sequence (P34949 whole entry, looked up): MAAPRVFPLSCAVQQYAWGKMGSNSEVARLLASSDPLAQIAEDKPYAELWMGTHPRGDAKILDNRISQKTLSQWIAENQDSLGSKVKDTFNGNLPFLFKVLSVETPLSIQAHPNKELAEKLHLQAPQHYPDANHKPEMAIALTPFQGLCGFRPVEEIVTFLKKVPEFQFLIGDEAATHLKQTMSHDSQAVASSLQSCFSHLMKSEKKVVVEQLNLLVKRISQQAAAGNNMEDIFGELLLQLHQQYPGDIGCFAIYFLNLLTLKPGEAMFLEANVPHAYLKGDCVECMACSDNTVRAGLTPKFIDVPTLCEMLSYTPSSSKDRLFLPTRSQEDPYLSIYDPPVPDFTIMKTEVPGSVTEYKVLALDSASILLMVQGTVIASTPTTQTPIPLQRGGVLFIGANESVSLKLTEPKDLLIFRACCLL
ABCG2 block: inhibitors of human ABCG2 transporter, ABCB1 counter-screen; inhibition, % at 6.6 µM; IgMXP3 cells, JC-1 efflux, flow cytometry; Q9UNQ0; 0.1% of 190,000 active;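 active means inhibition above 80%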;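 further: 0% = DMSO and 100% = nicardipine control wells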
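Test system: IgMXP3 cells (ABCG2) mixed with DDAO far-red-labelled CCRF-Adr cells (ABCB1). Reagent: JC-1 transporter substrate. Compound dosing: single test compound dose, 6.6 µM final. Times: 10 min compound exposure, 25 °C. Detection: flow cytometry of retained JC-1 fluorescence. Read-out basis: efflux inhibition in percent versus controls. Controls: nicardipine and DMSO wells.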
ABCB1 block: blocks JC-1 efflux by human ABCB1 transporter; CCRF-Adr cells, flow cytometry; inhibition, % at 6.6 µM; 0.067% of 190,000 active; AID 1326; in the data active means inhibition above about 40%;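 further: 0% = vehicle and 100% = reference inhibitor; higher value means more JC-1 retained so stronger ABCB1 efflux block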
PMI act satM6P: PMI (human) activation, high substrate | P34949 | coupled PMI enzyme assay, resazurin fluorescence, 20 min; active compounds read high; 1 = untreated enzyme, 0 = substrate-free blank | activation factor at 20 µM | 0.34% of 190,000 active | AID 1216;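 active means activation factor of 2 or more at 20 µM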
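Material: human phosphomannose isomerase with PGI, G6PDH, diaphorase coupling enzymes. Quantity: 15 ng/mL PMI. Medium: HEPES pH 7.4 buffer with MgCl2 and Tween-20. Reagent: Near-saturating mannose-6-phosphate, 1.0 mM. Compound: 20 µM single dose. Times: enzyme reaction with compound 20 min at room temperature. Detection: resorufin fluorescence at Ex 544/Em 590 nm.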
KCC2 mod: modulators of human KCC2 chloride dependent transport | Q9H2X9 | KCC2 cells, thallium flux FluoZin-2 fluorescence | B-score of Tl+ flux slope (higher = more flux/activation; lower = inhibition) at 10 µM | 2.2% of 190,000 active | AID 1456;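 active means thallium flux slope and its plate-corrected score both differing from the plate sample mean at a set confidence after two filtering rounds, in either direction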;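 further: slope of fluorescence scaled to starting intensity during 10 to 20 s after thallium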
ROMK primary: modulates human ROMK potassium channel activity; Tet-inducible ROMK, thallium flux fluorescence; actives lie on both sides; P48048; B-score at 10 µM; 2% of 130,000 active; AID 1918;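 active means signal ratio slope over the read window, or its plate-corrected B-score, at least 3 SD from the plate mean, either direction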;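 further: B-score of the F/F0 ratio slope over 7 to 12 s after thallium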
ROMK hit retest: confirmation of human ROMK potassium channel modulators. shares compounds with ROMK primary. ROMK thallium flux, fluorescence ratio; active compounds read low. normalized thallium flux (F/F0 slope) at 10 µM. 54% of 3,000 active. AID 1917;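 active means Flux at 10 µM at least 3 SD below or above vehicle control mean in one or both replicates; inconclusive means no clear call, values can overlap the other calls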
An asterisk follows results filed as active; ? = inconclusive; nt = no result shown.

SMILES | PMI activator | ABCG2 block | ABCB1 block | PMI act satM6P | KCC2 mod | ROMK primary | ROMK hit retest
CC(Oc1ccc(Cl)cc1)c1ccc(C#N)c(=O)[nH]1 (configuration not stated) | 1.1 | -1.2 | -0.6 | 1 | -1.3 | 1.61 | nt
Cc1cc(C)n2nc(SCC(=O)c3cc(C)n(-c4cc(C)on4)c3C)nc2n1 | 1.1 | 15.3 | 0.5 | 1.1 | nt | nt | 0.0775
O=C(N/N=C/C=C/c1ccccc1)NC1CCCCC1 | 1 | 11.7 | 1.8 | 1 | 0.314 | 0.0392 | nt
CCC(C(=O)Nc1ccc(C(=O)N2CCCC2)cc1)c1ccccc1 (configuration not stated) | 1 | -0.3 | -0.1 | 1 | nt | -0.633 | nt
O=C(NCCCO)C(=O)NCc1ccncc1 | 1.1 | -1.0 | 0.1 | 1.1 | 0.0892 | 1.82 | nt
C=CCn1c(SCC(=O)Nc2cc3oc4ccccc4c3cc2OC)nnc1-c1cnccn1 | 1 | -1.1 | -0.1 | 1 | -0.598 | nt | 0.0651*
CSc1nncc(/C(C)=N\Nc2ccccc2)n1 | 1.4 | 1.3 | -0.6 | 1.9 | -0.031 | nt | nt
Cc1ccc(NC(=O)c2cc(S(=O)(=O)N3CCOCC3)c(Br)s2)cc1 | 0.9 | 2.6 | 0.2 | 0.8 | -0.652 | nt | 0.0806
CN(/C=C/C(=C/C=[N+](C)c1ccccc1)OCCCS(=O)(=O)[O-])c1ccccc1 | 1.1 | -1.0 | -0.4 | 0.6 | 0.397 | -3.46* | 0.0558*
CCN1CC(c2ccccc2)C(c2ccc(Cl)cc2)=N1 (configuration not stated) | 1.1 | 9.5 | 0.2 | 1 | -3.44 | nt | nt
CC(/C=N/NC(=S)Nc1cccc(S(=O)(=O)N(C)C)c1)c1ccccc1 (configuration not stated) | 1 | -2.3 | 0.1 | 1 | 0.555 | 0.214 | nt
CCOC(=O)/C=c1\s/c(=C\c2ccc3cc(OC)ccc3c2)c(=O)n1CC(=O)NCc1ccc2c(c1)OCO2 | 1 | -7.3 | -1.1 | 1 | -1.14 | -6.03* | 0.0464*
CC1CCC(C(C)C)C(OC(=O)Cn2c(-c3ccc(Br)cc3)[n+](C)c3ccccc32)C1 (configuration not stated) | 1.1 | -3.0 | -0.7 | 1 | -0.274 | -6.83* | 0.0439*
Cc1nc(SCC(=O)N(C)Cc2ccco2)c2c(C)c(C)sc2n1 | 1 | 5.4 | 1.5 | 0.9 | -1.29 | nt | 0.0716
COc1ccc2[nH]c(=O)c(CN(CC3CCCO3)C(=O)Nc3ccc(F)cc3)cc2c1 (configuration not stated) | 0.8 | 9.2 | 1.3 | 0.8 | -1.24 | nt | 0.0613*
CCCCc1nc2ccccc2c(NC(=O)CNC(C)(C)C)c1CCC | 0.9 | 1.8 | 5.4 | 1 | -0.473 | -2.79* | 0.0547*
Cc1ccc(S(=O)(=O)NCCC2(C(C)C)CCOC(C)(C)C2)cc1 (configuration not stated) | 0.9 | 4.2 | 1.2 | 1 | -0.658 | -0.107 | nt
CC(CN1CCNCC1)(NS(=O)(=O)c1ccccc1)c1ccccc1 (configuration not stated) | 1 | -5.4 | -3.5 | 1 | nt | -4.46* | 0.0619*
CSc1ccccc1NC(=O)COc1ccccc1Cl | 0.9 | 2.0 | 0.1 | 0.9 | nt | nt | nt
O=c1[nH]c(NCCCO)nc2c1C1(CCCC1)Cc1ccccc1-2 | 0.9 | 2.3 | 0.5 | 0.9 | -1.43 | -3.38* | 0.0566*
CCCC1=NN(c2ccc([N+](=O)[O-])cc2)C(=O)/C1=C/N(C)C | 1.1 | 27.4 | 0.8 | 0.8 | 0.205 | nt | nt
COc1cccc(CNC(=O)CSCc2cnn(-c3ccccc3)c2-n2cccc2)c1OC | 0.9 | 1.2 | 0.9 | 0.9 | -0.649 | -3.33* | 0.0786
CCOc1ccc(C2/C(=C(/O)c3ccc(Cl)cc3)C(=O)C(=O)N2CCCN(C)C)cc1OC (configuration not stated) | 1 | nt | nt | 1.1 | nt | nt | nt
CC(C)CCNC(=O)NC(=O)COC(=O)C1=COCCO1 | 1.1 | -1.2 | -0.3 | 1.1 | -0.574 | 0.457 | 0.0788
O=C(Cn1c(NCCCO)nc2ccccc21)c1cccs1 | nt | nt | nt | nt | -0.916 | nt | nt
SMILES | PMI activator | ABCG2 block | ABCB1 block | PMI act satM6P | KCC2 mod | ROMK primary | ROMK hit retest
CN(C)C(=O)c1cc(C(=O)c2ccc(C(F)(F)F)cc2F)c[nH]1 | 0.9 | 1.9 | 0.5 | 1 | -0.194 | 0.0171 | nt
CCOC(=O)N1CCN(S(=O)(=O)c2ccc3c(c2)OCC(=O)N3)CC1 | 1.1 | 1.7 | 0.5 | 1 | 1.07 | -2.46* | 0.0578*
CNc1nc(Cl)nc(NC(C)(C)C)n1 | 1 | 5.0 | 1.5 | 0.9 | nt | nt | nt
CC1(C)Cc2c(C#N)c(SCCOc3ccccc3)nc(N3CCOCC3)c2CO1 | 0.8 | 10.9 | 2.1 | 0.8 | 0.455 | nt | ?
CC(C)(C)n1nc(C2CC2)cc1NC(=O)Nc1ccc(Cl)cc1 | nt | nt | nt | nt | 0.321 | nt | 0.0782
O=C(Nc1ccccc1N1CCOCC1)c1cc2c(s1)CCCCC2 | 0.9 | 2.9 | 0.8 | 0.9 | -0.299 | nt | nt
N=C1C(c2ccccc2)=C(O)CN1CCO | 1 | 0.7 | 0.3 | 1 | -0.341 | 1.55 | nt
Fc1ccccc1NC(=S)N1CCN(Cc2ccccc2)CC1 | 0.9 | 0.1 | 0.3 | 0.9 | -1.48 | 0.308 | nt
CC1=C(C(=O)OC2CCCCC2)C(c2ccco2)C2=C(CC(C)(C)CC2=O)N1 (configuration not stated) | 1 | 7.0 | 1.3 | 0.9 | -0.0378 | nt | 0.0757
CCCCCn1c(=O)[nH]c2cc(C(=O)NCCN(CC)CC)ccc2c1=O | 1.1 | -6.4 | -4.5 | 1 | 0.113 | nt | nt
CCCCCOc1ccc(CSC(=N)N)cc1[N+](=O)[O-] | 0.9 | 8.5 | 1.7 | 0.9 | 0.0347 | nt | 0.0519*
CCNc1nc(NCC)n2c(SCC(=O)NC34CC5CC(CC(C5)C3)C4)nnc2n1 | 1 | 3.6 | 0.0 | 1 | -0.562 | nt | nt
CC1CCCCN1CCCn1c(=S)[nH]c2ccccc2c1=O (configuration not stated) | 0.9 | 0.2 | 0.0 | 0.9 | nt | nt | nt
CCOc1ccc2nc(N3CCCCCC3)sc2c1 | 1 | 0.3 | 0.3 | 1 | nt | -1.2 | nt
Cc1onc(-c2ccccc2Cl)c1C(=O)NCc1ccccn1 | 0.9 | 3.0 | 0.7 | 0.9 | -0.072 | -0.392 | nt
Cc1cc2c3c(c1)C(C)CC(C)(C)N3C(=O)C2=O (configuration not stated) | 0.7 | 1.3 | 0.3 | 0.8 | -1.77 | 3.14* | ?
CC1C/C(=C/c2cccs2)C(=O)/C(=C/c2cccs2)C1 (configuration not stated) | 1 | -17.7 | -5.3 | 1 | 0.253 | 2.93* | 0.0713
COc1ccc(C(O)Cn2cc([N+](=O)[O-])nc2C)cc1 (configuration not stated) | nt | nt | nt | nt | -0.356 | -0.725 | nt
CC(C)COC(=O)/C(C#N)=C/c1c[nH]c2ccccc12 | 0.8 | 15.9 | 0.5 | 0.9 | 0.81 | nt | 0.0336*
